Common to all, as to assay type: ADME
Series [1] concerns the target T1, Solute carrier family 15 member 1 (Mus musculus, UniProt Q9JIP7).
T1 sequence (Q9JIP7 whole entry): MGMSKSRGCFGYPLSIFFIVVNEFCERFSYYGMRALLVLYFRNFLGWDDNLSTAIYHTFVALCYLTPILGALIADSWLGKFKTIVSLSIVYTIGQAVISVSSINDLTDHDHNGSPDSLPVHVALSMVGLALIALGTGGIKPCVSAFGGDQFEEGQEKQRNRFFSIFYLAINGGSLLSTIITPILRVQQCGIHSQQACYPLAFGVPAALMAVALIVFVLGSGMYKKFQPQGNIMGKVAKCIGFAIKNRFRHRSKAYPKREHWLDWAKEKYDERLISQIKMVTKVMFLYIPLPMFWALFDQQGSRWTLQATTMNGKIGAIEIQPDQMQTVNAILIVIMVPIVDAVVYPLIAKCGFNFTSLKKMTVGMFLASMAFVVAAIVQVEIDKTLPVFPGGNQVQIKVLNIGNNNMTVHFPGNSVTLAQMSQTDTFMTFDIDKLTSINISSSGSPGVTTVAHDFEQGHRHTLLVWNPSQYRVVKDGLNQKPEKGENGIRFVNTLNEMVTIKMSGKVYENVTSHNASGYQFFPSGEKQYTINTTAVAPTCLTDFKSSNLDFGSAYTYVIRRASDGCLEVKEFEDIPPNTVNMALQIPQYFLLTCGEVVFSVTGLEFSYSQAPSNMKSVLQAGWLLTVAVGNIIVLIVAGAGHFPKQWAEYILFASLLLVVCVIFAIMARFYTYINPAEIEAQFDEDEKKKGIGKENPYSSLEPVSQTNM
The series can be described thus: Drug uptake in Pichia pastoris GS115 expressing mouse recombinant PEPT1 at 5 uM after 30s by dual-channel liquid scintillation counting analysis in presence of elacridar relative to control. As to conditions: 0.5 min. Put shortly:
(§1)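 [3H]GlySar 5.0 µM final, 30-s uptake at 24°C in 100 mM potassium phosphate pH 6.5, with or without a potential inhibitor at 10 mM. Cells are methanol-induced transformants. Values are vector-subtracted and expressed as percent of buffer control. Mean ± SE (n=3). ANOVA with Dunnett's test.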

The target in series [2] is T2, Solute carrier family 15 member 1 (Rattus norvegicus, UniProt P51574).
T2 sequence (P51574 whole entry): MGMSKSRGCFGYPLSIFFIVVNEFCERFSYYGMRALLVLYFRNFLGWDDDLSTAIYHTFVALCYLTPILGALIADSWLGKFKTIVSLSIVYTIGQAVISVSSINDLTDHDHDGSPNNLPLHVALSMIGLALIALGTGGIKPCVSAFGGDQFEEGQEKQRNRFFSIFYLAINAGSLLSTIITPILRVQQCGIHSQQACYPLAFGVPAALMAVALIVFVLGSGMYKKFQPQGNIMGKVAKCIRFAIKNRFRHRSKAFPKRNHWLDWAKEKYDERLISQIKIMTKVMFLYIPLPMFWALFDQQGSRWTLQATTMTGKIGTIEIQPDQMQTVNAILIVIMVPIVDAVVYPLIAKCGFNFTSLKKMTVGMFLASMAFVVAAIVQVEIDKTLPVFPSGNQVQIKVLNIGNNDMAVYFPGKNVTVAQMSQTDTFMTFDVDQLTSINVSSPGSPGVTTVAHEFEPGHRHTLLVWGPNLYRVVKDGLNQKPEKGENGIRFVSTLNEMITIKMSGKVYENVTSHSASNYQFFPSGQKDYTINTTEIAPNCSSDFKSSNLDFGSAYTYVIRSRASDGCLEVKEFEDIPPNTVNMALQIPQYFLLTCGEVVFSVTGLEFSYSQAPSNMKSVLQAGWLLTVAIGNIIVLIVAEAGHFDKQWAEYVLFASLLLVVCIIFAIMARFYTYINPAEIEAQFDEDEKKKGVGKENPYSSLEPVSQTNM
The series can be described thus: Drug uptake in Pichia pastoris GS115 expressing rat recombinant PEPT1 at 5 uM after 30s by dual-channel liquid scintillation counting analysis in presence of elacridar relative to control. As to conditions: 0.5 min. An outline of the steps:
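Rat PEPT1 (pPIC3.5K-rPept1) in GS115 His+Mut+ transformant, methanol-induced 20-24 hr in BMMY at 30°C, washed into 100 mM potassium phosphate pH 6.5. [3H]GlySar final 5.0 µM with inhibitor at 10 mM, 30 sec at 24°C. Counts taken by liquid scintillation after 24 hr standing. Values are vector-subtracted and given as % of buffer control. Mean ± SE, n=3.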

The target in series [3] is T3, Solute carrier family 15 member 1 (Homo sapiens, UniProt P46059).
T3 sequence (P46059 whole entry): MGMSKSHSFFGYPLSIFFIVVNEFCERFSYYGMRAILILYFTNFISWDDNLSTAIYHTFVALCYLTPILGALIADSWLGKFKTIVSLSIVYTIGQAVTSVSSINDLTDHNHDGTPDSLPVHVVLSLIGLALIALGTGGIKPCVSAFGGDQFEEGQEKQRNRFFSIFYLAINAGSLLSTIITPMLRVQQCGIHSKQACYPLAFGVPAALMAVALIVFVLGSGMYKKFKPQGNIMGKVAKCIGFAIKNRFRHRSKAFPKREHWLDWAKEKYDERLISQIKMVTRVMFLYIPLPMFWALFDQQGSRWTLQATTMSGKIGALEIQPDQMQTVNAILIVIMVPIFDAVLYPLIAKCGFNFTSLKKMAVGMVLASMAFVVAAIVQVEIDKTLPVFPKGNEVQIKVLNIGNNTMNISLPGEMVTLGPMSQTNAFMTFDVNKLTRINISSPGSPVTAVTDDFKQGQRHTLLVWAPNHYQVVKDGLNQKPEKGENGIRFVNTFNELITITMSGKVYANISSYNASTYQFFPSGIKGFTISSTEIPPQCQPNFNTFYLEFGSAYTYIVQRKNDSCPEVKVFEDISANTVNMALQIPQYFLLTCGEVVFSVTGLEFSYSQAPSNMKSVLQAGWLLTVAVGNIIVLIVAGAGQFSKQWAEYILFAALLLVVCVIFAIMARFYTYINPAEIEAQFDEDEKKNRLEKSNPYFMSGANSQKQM
The series can be described thus: Activity at human recombinant PEPT1 expressed in Pichia pastoris GS115 assessed as non-saturable rate constant after 30s by dual-channel liquid scintillation counting analysis. An outline of the steps:
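[3H]GlySar concentration series 0.005-10 mM, 30-s uptake at 24°C in 100 mM potassium phosphate pH 6.5. Cells come from His+Mut+ GS115 transformants induced 20-24 h in methanol medium. Uptake is normalised to OD600. Data are fitted to Michaelis-Menten plus a first-order nonsaturable term (Kd), weighting unity. Parameters are mean ± SE (n=9).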

The target of series [4] is T2, Solute carrier family 15 member 1. Kind of series: Drug uptake in Pichia pastoris GS115 expressing rat recombinant PEPT1 at 5 uM after 30s by dual-channel liquid scintillation counting analysis in presence of SITS relative to control. The note with it: in vivo, 0.5 min. An outline of the steps: as §1
For series [5] the target is unchanged. The series can be described thus: Drug uptake in Pichia pastoris GS115 expressing rat recombinant PEPT1 at 5 uM after 30s by dual-channel liquid scintillation counting analysis in presence of cefadroxil relative to control. The note with it: in vivo, 0.5 min. Put shortly:
as §1

The target of series [6] is T1, Solute carrier family 15 member 1. Kind of series: Drug uptake in Pichia pastoris GS115 expressing mouse recombinant PEPT1 at 5 uM after 30s by dual-channel liquid scintillation counting analysis in presence of cephapirin relative to control. As to conditions: 0.5 min. Put shortly: as §1

Structures are written as SMILES.

`[3H]C(C(=O)O)N(C)C(=O)CN` (stereo unspecified): the Drug uptake in series [1] stood at 89.3%; in series [2] it was 119%; in series [4], 107%; in series [5] it was 23.1%; in series [6], 83.7%. Besides, the Kd in series [3] turned out to be 2.21 uL/OD/min.

Values taken from ChEMBL document CHEMBL3526053, “Species-dependent uptake of glycylsarcosine but not oseltamivir in Pichia pastoris expressing the rat, mouse, and human intestinal peptide transporter PEPT1” (Drug Metab Dispos, 2012).
